Assay results published in ChEMBL document CHEMBL1143104, “Identification and characterization of pyrrolidine diastereoisomers as potent functional agonists and antagonists of the human melanocortin-4 receptor” (Bioorg Med Chem Lett, 2008).
Active and inactive are the calls of the source. No cut-off for these calls is given here.

How the values were obtained:
Melanocortin receptor 4 [1] = target: T1, Melanocortin receptor 4 (Homo sapiens, UniProt P32245); test: Displacement of [125I]NDP-MSH from human MC4 receptor expressed in HEK293 cells; assay type: cell-based
T1 sequence (P32245 whole entry): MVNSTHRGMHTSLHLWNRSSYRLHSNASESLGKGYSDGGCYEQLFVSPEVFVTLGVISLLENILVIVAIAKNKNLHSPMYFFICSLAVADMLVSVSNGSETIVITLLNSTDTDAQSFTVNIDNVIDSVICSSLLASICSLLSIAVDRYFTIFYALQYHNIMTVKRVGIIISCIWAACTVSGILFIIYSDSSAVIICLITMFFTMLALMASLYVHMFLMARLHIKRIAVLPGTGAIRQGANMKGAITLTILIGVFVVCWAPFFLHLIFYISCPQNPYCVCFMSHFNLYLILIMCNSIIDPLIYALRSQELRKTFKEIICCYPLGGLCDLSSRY
Outline: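 HEK293 cells expressing human MC4R, radioligand competition binding with [125I]-NDP-MSH. Ki values are the average of two or more independent measurements.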

Rattus norvegicus [2] = test: Suppression of food intake in DIO rat at 30 mg/kg, po relative to control; assay type: functional, organism-based; set-up: dose 30 mg/kg
Outline: (§1)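 Male DIO rats in separate groups were dosed orally once daily, 1 h before lights out, for 7 days with vehicle, fenfluramine, or 3, 10 or 30 mg/kg compound. Food intake (corrected for spillage) and body weight were recorded daily. After 7 days, body composition was measured by EchoMRI and fasting glucose by glucometer, each relative to baseline. Significance was set at p < 0.05.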

Rattus norvegicus [3] = test: Effect on food intake in DIO rat assessed as inhibition of feeding at 3 mg/kg, po after 6 days; assay type: functional, organism-based; set-up: dose 3 mg/kg; outline: as §1
Rattus norvegicus [4] = test: Reduction of body weight in DIO rat at 30 mg/kg, po after 2 days; assay type: functional, organism-based; set-up: dose 30 mg/kg; outline: as §1
Rattus norvegicus [5] = test: Increase in fat loss in po dosed DIO rat after 7 days; assay type: functional, organism-based; outline: as §1
Rattus norvegicus [6] = test: Decrease in fasting glucose level in DIO rat at 30 mg/kg, po after 7 days; assay type: functional, organism-based; set-up: dose 30 mg/kg; outline: as §1
Melanocortin receptor 4 [7] = target: T1, Melanocortin receptor 4; test: Intrinsic activity at human MC4 receptor expressed in CHO cells assessed as accumulation of cAMP production relative to alphaMSH; assay type: functional, cell-based
Outline: (§2)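 CHO cells transfected with human MC4R were stimulated by compound and accumulated cAMP was measured by ELISA. Intrinsic activity is expressed relative to α-MSH. Representative experiments were run 2–8 times.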

[8] = target: Melanocyte-stimulating hormone receptor (Homo sapiens, UniProt Q01726); conditions: 10 uM
Sequence of Melanocyte-stimulating hormone receptor (Q01726 whole entry, looked up): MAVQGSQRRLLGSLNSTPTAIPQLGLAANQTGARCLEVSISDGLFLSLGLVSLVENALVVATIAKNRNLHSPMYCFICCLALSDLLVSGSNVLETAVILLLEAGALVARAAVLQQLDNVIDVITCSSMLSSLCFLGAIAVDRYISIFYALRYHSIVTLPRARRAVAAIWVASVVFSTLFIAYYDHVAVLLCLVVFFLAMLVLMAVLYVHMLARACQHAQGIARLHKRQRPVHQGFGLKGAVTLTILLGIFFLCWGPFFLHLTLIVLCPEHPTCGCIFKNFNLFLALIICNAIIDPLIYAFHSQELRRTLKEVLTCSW

Melanocortin receptor 4 [9] = target: T1, Melanocortin receptor 4; test: Agonist activity at human MC4 receptor expressed in CHO cells assessed as accumulation of cAMP production; assay type: functional, cell-based; outline: as §2
Rattus norvegicus [10] = test: Suppression of food intake in ip dosed DIO rat after 24 hrs relative to control; assay type: functional, organism-based
Outline: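 Male DIO rats were food-deprived overnight and on the test day. They were dosed ip at 3, 10 or 30 mg/kg in sterile water, and food was returned 1 h later. Cumulative intake was measured at set intervals over 24 h and compared with vehicle-treated rats.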

Rattus norvegicus [11] = test: Reduction of body weight in po dosed DIO rat; assay type: functional, organism-based
Outline: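 Male DIO rats, separate groups, dosed orally once daily 1 h before lights out for 7 days with vehicle, fenfluramine, or 3, 10 or 30 mg/kg test article. Body weight and spillage-corrected food intake were recorded daily and compared with vehicle-treated controls.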

Structure (SMILES)	Ki (Melanocortin receptor 4 [1]) [nM]	Intrinsic activity (Melanocortin receptor 4 [7]) [%]	EC50 (Melanocortin receptor 4 [9]) [nM]	also measured
CC(C)[C@H](NC(=O)CCN(C)C)c1cccc(F)c1N1CCN(C(=O)[C@@H]2CN(C(C)C)C[C@H]2c2ccc(F)c(F)c2)CC1	290			
Cc1ccc(N2CCN(C(=O)[C@@H]3CN(C4CCOCC4)C[C@H]3c3ccc(Cl)cc3)CC2)c([C@@H](NC(=O)CCN(C)C)C(C)C)c1 (stereo in doubt; 13b-1)		122		Activity (Rattus norvegicus [2]): Active; Activity (Rattus norvegicus [3]): Active; Activity (Rattus norvegicus [4]): Active; Activity (Rattus norvegicus [5]): Active; Activity (Rattus norvegicus [6]): Active; inhibition [8]: 38%
CC(C)[C@H](NC(=O)CCN(C)C)c1cccc(F)c1N1CCN(C(=O)[C@@H]2CN(C(C)C)C[C@H]2c2cc(F)ccc2F)CC1	2050			
CCC(=O)N1C[C@@H](C(=O)N2CCN(c3ccc(C)cc3[C@@H](NC(=O)CCN(C)C)C(C)C)CC2)[C@H](c2ccc(Cl)cc2)C1	4.6	129	27	
Cc1ccc(N2CCN(C(=O)[C@@H]3CNC[C@H]3c3ccc(Cl)cc3)CC2)c([C@@H](NC(=O)CCN(C)C)C(C)C)c1	7.2	72	79	
CCNC(C)Cc1cccc(C(F)(F)F)c1 (stereo not given)				Activity (Rattus norvegicus [10]): Active; Activity (Rattus norvegicus [11]): Active
Cc1ccc(N2CCN(C(=O)[C@H]3CN(C(C)C)C[C@H]3c3ccc(Cl)cc3)CC2)c([C@@H](NC(=O)CCN(C)C)C(C)C)c1	90			
Cc1cccc([C@@H]2CN(C(C)C)C[C@H]2C(=O)N2CCN(c3c(F)cccc3[C@@H](NC(=O)CCN(C)C)C(C)C)CC2)c1	470			
CC(C)[C@H](NC(=O)CCN(C)C)c1cccc(F)c1N1CCN(C(=O)[C@@H]2CN(C(C)C)C[C@H]2c2ccc(C(F)(F)F)c(F)c2)CC1	51	47	340	
CC(=O)N1C[C@@H](C(=O)N2CCN(c3ccc(C)cc3[C@@H](NC(=O)CCN(C)C)C(C)C)CC2)[C@H](c2ccc(Cl)cc2)C1	7.6	100	44	
CC(C)[C@H](NC(=O)CCN(C)C)c1cccc(F)c1N1CCN(C(=O)[C@@H]2CN(C(C)C)C[C@H]2c2ccoc2)CC1	850			
Cc1ccc(N2CCN(C(=O)[C@@H]3CN(C4CCOCC4)C[C@H]3c3ccc(Cl)cc3)CC2)c([C@@H](NC(=O)CCN(C)C)C(C)C)c1 (stereo in doubt; 13b) [listing 1 of 2 here]		121		
CNCC(=O)N[C@H](c1cc(C)ccc1N1CCN(C(=O)[C@@H]2CN(C3CCOCC3)C[C@H]2c2ccc(Cl)cc2)CC1)C(C)C	2.1	84	19	
CC(C)[C@H](NC(=O)CCN(C)C)c1cccc(F)c1N1CCN(C(=O)[C@@H]2CN(C(C)C)C[C@H]2c2cc(F)c(F)c(F)c2)CC1	250			
Cc1ccc(N2CCN(C(=O)[C@@H]3CN(C4CCOCC4)C[C@H]3c3ccc(Cl)cc3)CC2)c([C@@H](NC(=O)CCN(C)C)C(C)C)c1 (stereo in doubt; 13b) [listing 2 of 2 here]	1.4		10	
Cc1ccc(N2CCN(C(=O)[C@@H]3CN(C4CCOCC4)C[C@H]3c3ccc(Cl)cc3)CC2)c([C@@H](N)C(C)C)c1	12	36		
